According to PubChem BioAssay:
Active and inactive are the calls of the source.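 How the source made its calls, unless noted: active means viability at or under a set limit in both replicates, limit being median viability minus 3 SD (cut at about 48% in these data, passing the limit was not always enough); inconclusive means at or under the limit in just one replicate; inactive means at or above the limit in both replicates.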

Assays:
[1] = Her2 expression decrease, cell viability multiplex – SKBR3 breast tumor cells, AlphaScreen, ATP viability, primary screen (AID 461;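 active means Her2 level under about 52% in both replicate screens, with viability over 70% of control, limit read from the data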;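 on Her2 level: lower value means less Her2 protein in the cells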;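 on viability: percent of carrier control wells set as 100% viability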); settings: SKBR3 Her2 protein level, 18-24 h, measured here: SKBR3 viability, ATP luminescence, at 10 µM
[2] = molecular target: Receptor tyrosine-protein kinase erbB-2 (Homo sapiens) (UniProt P04626); assay: as above; settings: 18-24 h, at 10 µM, stronger effect = lower value
Chain of Receptor tyrosine-protein kinase erbB-2 (Homo sapiens) (P04626 whole entry, looked up): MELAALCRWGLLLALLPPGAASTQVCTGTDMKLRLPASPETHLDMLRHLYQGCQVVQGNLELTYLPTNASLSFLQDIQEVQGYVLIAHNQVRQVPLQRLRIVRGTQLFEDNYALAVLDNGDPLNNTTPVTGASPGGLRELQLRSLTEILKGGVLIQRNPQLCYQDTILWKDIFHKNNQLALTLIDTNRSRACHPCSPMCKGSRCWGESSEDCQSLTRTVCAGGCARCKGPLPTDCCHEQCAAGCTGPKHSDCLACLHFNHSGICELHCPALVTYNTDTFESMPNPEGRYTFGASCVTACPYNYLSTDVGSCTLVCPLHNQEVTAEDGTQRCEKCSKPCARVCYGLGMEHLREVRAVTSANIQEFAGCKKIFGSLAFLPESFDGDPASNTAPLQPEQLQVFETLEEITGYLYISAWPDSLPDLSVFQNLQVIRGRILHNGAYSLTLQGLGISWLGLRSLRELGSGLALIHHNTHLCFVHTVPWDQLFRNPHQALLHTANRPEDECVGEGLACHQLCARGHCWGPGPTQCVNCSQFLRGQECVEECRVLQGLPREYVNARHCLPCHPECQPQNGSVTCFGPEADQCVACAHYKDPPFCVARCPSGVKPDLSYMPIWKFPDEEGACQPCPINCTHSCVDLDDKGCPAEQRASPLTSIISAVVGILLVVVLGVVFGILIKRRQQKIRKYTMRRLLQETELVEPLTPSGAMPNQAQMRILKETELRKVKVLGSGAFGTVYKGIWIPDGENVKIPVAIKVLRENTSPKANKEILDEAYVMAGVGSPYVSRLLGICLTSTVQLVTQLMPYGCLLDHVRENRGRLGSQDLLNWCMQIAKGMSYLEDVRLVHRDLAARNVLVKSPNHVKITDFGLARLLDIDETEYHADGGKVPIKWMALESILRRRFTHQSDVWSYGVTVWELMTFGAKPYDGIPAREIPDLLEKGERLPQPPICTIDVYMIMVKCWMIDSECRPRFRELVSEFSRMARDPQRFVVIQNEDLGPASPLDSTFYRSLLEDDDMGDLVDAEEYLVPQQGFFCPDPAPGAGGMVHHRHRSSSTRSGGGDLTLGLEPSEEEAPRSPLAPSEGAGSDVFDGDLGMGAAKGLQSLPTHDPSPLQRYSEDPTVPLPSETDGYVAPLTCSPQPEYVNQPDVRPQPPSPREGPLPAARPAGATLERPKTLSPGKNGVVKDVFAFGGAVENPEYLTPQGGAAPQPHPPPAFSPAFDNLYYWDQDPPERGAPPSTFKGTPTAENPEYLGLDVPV

[3] = reduced viability of SK-BR-3 breast cancer cells – cell-based, 24 h, human, pilot screen (AID 572;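 active means viability at or below 10% of carrier control in both of two separate runs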;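 further: compound exposure lasted between 18 and 24 h rather than exactly 24 h; 100% = carrier-treated control wells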); settings: SK-BR-3 viability, CellTiter-Glo luminescence, at 10 µM, stronger effect = lower value
[4] = HUVEC growth inhibition – cell-based, human, primary screen (AID 575;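 active means viability at or below 30% in both replicate assays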;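 further: 100% = median of untreated cell wells with 0.1% DMSO on each plate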); settings: HUVEC proliferation, CellTiter-Glo luminescence, 72 h; at 10 µM; stronger effect = lower value
Procedure, shortened: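 Timing: 72 h treatment at 37 °C; material: HUVEC primary cells; technique: CellTiter-Glo luminescence measuring cellular ATP; controls: vehicle and MePR control wells; measure: percent of median DMSO-control luminescence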

[5] = H69AR cell proliferation blockers – human, duplicate replicates, primary screen (AID 580); settings: H69AR lung tumor cells viability, ATP luminescence, 72 h; at 10 µM; stronger effect = lower value;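 further: 100% = mean luminescence of untreated wells and 0% = no signal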
[6] = MRP1 drug-resistance reversers in H69AR cells – cell-based, doxorubicin co-treatment, pilot screen (AID 601;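 active means viability loss from added drug above about 55%, and viability with drug at most 40%, in both replicates, limit read from the data, passing the limit was not always enough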); settings: CellTiter-Glo, 72 h, at 10 µM; for differential viability (reversal): stronger effect = higher value
[7] = yeast transport mutant growth inhibition pilot in 384-well plates, post-Golgi transport modulator project (AID 636; in the data active means inhibition above about 31%); settings: absorbance 615 nm, about 18 h, stronger effect = higher value
[8] = growth suppression of yeast trafficking mutant, preliminary HTS, modulators of trafficking downstream of Golgi apparatus project, 1536-format plate, OD 615 nm (AID 637; in the data active means inhibition above about 30%); settings: yeast transport mutant growth, absorbance 615 nm, 18 h; stronger effect = higher value
[9] = H69AR cells + 2 uM doxorubicin, measured here: viability with 2 uM doxorubicin, stronger effect = lower value
[10] = H69AR cells, compound alone cytotoxicity

SMILES	viability [1]	Her2 level [2]	viability [3]	viability [4]	viability [5]	differential viability (reversal) ([6]; H69AR cells + 2 uM doxorubicin)	viability [6, 9]	viability [6, 10]	inhibition [7]	inhibition [8]
Clc1cc2c(c(Cn3cnc4ccccc43)c1)OCOC2	109%	106% (inactive)	109% (inactive)	87.8% (inactive)	98% (inactive)	6.4% (inactive)	91.6%	98%	-3.33% (inactive)	-5.57% (inactive)
COCCn1c(SCC(=O)c2ccccc2)nc2c(c1=O)SC(C)C2 (stereo not given)	108%	106% (inactive)	108% (inactive)	98.9% (inactive)	79.7% (inactive)	27.6% (inactive)	52.1%	79.7%	-5.2% (inactive)	3.44% (inactive)
Cc1cc(C)n(CCc2nc(-c3cccs3)cs2)n1	93%	88% (inactive)	93% (inactive)	106% (inactive)	104% (inactive)	25.3% (inactive)	79.2%	104%	-2.6% (inactive)	-0.48% (inactive)
Cc1nc(CNS(=O)(=O)c2ccc3c(c2)OCCO3)cs1	96%	142% (inactive)	96% (inactive)	105% (inactive)	96.6% (inactive)	-0.265% (inactive)	96.9%	96.6%	2.24% (inactive)	9.51% (inactive)
CCCn1c(=O)c2ccccc2n2c(SCCOc3ccccc3F)nnc12	72%	102% (inactive)	72% (inactive)	85.2% (inactive)	88.8% (inactive)	18.1% (inactive)	70.7%	88.8%	2.08% (inactive)	-6.72% (inactive)
CCCN1C2CCCC1CC(NC(=O)Nc1cccc(C(C)=O)c1)C2 (stereo not given)	105%	77% (inactive)	105% (inactive)	94.8% (inactive)	94.3% (inactive)	-2.24% (inactive)	96.5%	94.3%	-1.95% (inactive)	-0.95% (inactive)
COc1ccc(CNc2ccc(C(=O)O)cc2)cc1	102%	87% (inactive)	102% (inactive)	93% (inactive)	91.7% (inactive)	4.9% (inactive)	86.8%	91.7%	-3.87% (inactive)	8.55% (inactive)
O=S(=O)(c1ccccc1)c1nc(-c2cccs2)oc1NCC1CCCO1 (stereo not given)	84.5%	97% (inactive)	84.5% (inactive)	87.9% (inactive)	99.7% (inactive)	-2.42% (inactive)	102%	99.7%	2.67% (inactive)	10.7% (inactive)
Cc1ccc(S(=O)(=O)N2CCOCC(=O)NCCOCCNC(=O)COCC2)cc1	93.5%	102% (inactive)	93.5% (inactive)	95.4% (inactive)	106% (inactive)	8.95% (inactive)	96.9%	106%	-4.13% (inactive)	-4.26% (inactive)
COc1cc(C(=O)Nc2cc(Cl)ccc2C)c(-n2cnnn2)cc1OC	102%	98% (inactive)	102% (inactive)	92.6% (inactive)	94.9% (inactive)	4.13% (inactive)	90.8%	94.9%	-8% (inactive)	2.95% (inactive)
COC(=O)COc1ccc(S(=O)(=O)NCCC2=CCCCC2)cc1	99%	83.5% (inactive)	99% (inactive)	10.6% (active)	95% (inactive)	-3.67% (inactive)	98.7%	95%	0% (inactive)	-1.13% (inactive)
Cn1c(CCNC(=O)c2ccco2)nc2cc(NC(=O)C3CCCCC3)ccc21	101%	114% (inactive)	101% (inactive)	78.3% (inactive)	84.5% (inactive)	2.02% (inactive)	82.5%	84.5%	-8.49% (inactive)	-1.59% (inactive)
CC(=O)c1cccc(S(=O)(=O)NCC(c2ccco2)N2CCCCC2)c1 (stereo not given)	101%	80% (inactive)	101% (inactive)	96% (inactive)	99.4% (inactive)	11.9% (inactive)	87.5%	99.4%	-0.91% (inactive)	-7.3% (inactive)
Cn1cccc1Cc1nnc(SCC(=O)Nc2ccccc2F)n1-c1ccc(F)cc1	87.5%	99.5% (inactive)	87.5% (inactive)	103% (inactive)	98.2% (inactive)	-2.87% (inactive)	101%	98.2%	-1.28% (inactive)	-6.5% (inactive)
Cc1cc2c(cc(C(=O)NCc3cccnc3)n2Cc2ccc(Cl)cc2)o1	92%	68.5% (inactive)	92% (inactive)	103% (inactive)	98.2% (inactive)	-0.245% (inactive)	98.5%	98.2%	-1.45% (inactive)	-3.33% (inactive)
Cn1cccc1C1NC(=O)c2c(sc3c2CCC(C(C)(C)C)C3)N1 (stereo not given)	110%	77.5% (inactive)	110% (inactive)	125% (inactive)	90.4% (inactive)	-11% (inactive)	101%	90.4%	-9.86% (inactive)	1.67% (inactive)

SMILES	viability [1]	Her2 level [2]	viability [3]	viability [4]	viability [5]	differential viability (reversal) ([6]; H69AR cells + 2 uM doxorubicin)	viability [6, 9]	viability [6, 10]	inhibition [7]	inhibition [8]
CN(C)c1ccc(NC(=O)c2cc3c(=O)n4ccccc4nc3n2C)cc1	87.5%	72.5% (inactive)	87.5% (inactive)	97.8% (inactive)	80.3% (inactive)	-3.47% (inactive)	83.8%	80.3%	-0.54% (inactive)	14.1% (inactive)
CC(C)(C)OC(=O)N1CCC(C(=O)N[C@H](Cc2ccccc2)C(=O)O)CC1	101%	93.5% (inactive)	101% (inactive)	108% (inactive)	98.2% (inactive)	3.02% (inactive)	95.1%	98.2%	-10.4% (inactive)	3.5% (inactive)
CCc1cc2c(CN3CCN(CCO)CC3)cc(=O)oc2cc1O	106%	97% (inactive)	106% (inactive)	90.4% (inactive)	92.6% (inactive)	0.895% (inactive)	91.7%	92.6%	-2.53% (inactive)	1.61% (inactive)
Cc1nc(N2CCC(C)CC2)c2c(C)c(C(=O)O)sc2n1	100%	77% (inactive)	100% (inactive)	74.2% (inactive)	84.9% (inactive)	3.62% (inactive)	81.3%	84.9%	-4.74% (inactive)	-6.33% (inactive)
Cc1ccc2c(c1)CCCN2C(=O)Nc1ccc2c(c1)OCO2	95.5%	79% (inactive)	95.5% (inactive)	84.8% (inactive)	89.5% (inactive)	0.28% (inactive)	89.2%	89.5%	-6.27% (inactive)	6.89% (inactive)
Cc1cc(C)n(CCCNC(=O)c2ccc3c(c2)NC(=O)CS3)n1	104%	80.5% (inactive)	104% (inactive)	91.8% (inactive)	89.7% (inactive)	3.36% (inactive)	86.3%	89.7%	-5.6% (inactive)	-1.48% (inactive)
C=CCNC(=O)c1cccc(Br)c1	92%	94% (inactive)	92% (inactive)	89.4% (inactive)	92% (inactive)	-9.44% (inactive)	101%	92%	9.59% (inactive)	5.08% (inactive)
CC1CCN(C(=O)C2CCN(S(=O)(=O)c3cnc[nH]3)CC2)CC1	98%	93% (inactive)	98% (inactive)	96.5% (inactive)	103% (inactive)	7.72% (inactive)	95.3%	103%	-4.61% (inactive)	3.87% (inactive)
O=c1oc2ccccc2c2nccnc12	93.5%	115% (inactive)	93.5% (inactive)	103% (inactive)	96.5% (inactive)	5.08% (inactive)	91.4%	96.5%	-0.13% (inactive)	-9.5% (inactive)
CCOc1ccc2ccccc2c1C(=O)N1CCN(c2ccccc2)CC1	95%	83.5% (inactive)	95% (inactive)	47.3% (inactive)	9.8% (active)	-57% (inactive)	66.8%	9.8%	-2.8% (inactive)	-10.6% (inactive)
COc1ccc(CCNS(=O)(=O)c2ccc3oc(C(=O)O)c(C)c3c2)cc1OC	109%	92% (inactive)	109% (inactive)	112% (inactive)	88.7% (inactive)	-2.46% (inactive)	91.2%	88.7%	0.78% (inactive)	1.15% (inactive)
CCOC(=O)Cn1nnnc1C(C(C)C)N(Cc1cc2c(C)cc(C)cc2[nH]c1=O)C1CCCC1 (stereo not given)	98%	102% (inactive)	98% (inactive)	58.6% (inactive)	88.5% (inactive)	-1.4% (inactive)	89.9%	88.5%	-5.41% (inactive)	16.6% (inactive)
N#Cc1nc(-c2ccco2)oc1NCc1ccco1	94%	89% (inactive)	94% (inactive)	89.3% (inactive)	100% (inactive)	8.27% (inactive)	92%	100%	-4.13% (inactive)	-8.25% (inactive)
Cc1nc(SCC(=O)Nc2ccccc2C(F)(F)F)c2c(=O)n(C)c(=O)n(C)c2n1	87%	85% (inactive)	87% (inactive)	80.3% (inactive)	74% (inactive)	-2.32% (inactive)	76.3%	74%	-3.87% (inactive)	3.61% (inactive)
CCOc1ccc(Oc2nc(Nc3ccc(C)cc3)nc(N(C)C)n2)nn1	85.5%	92% (inactive)	85.5% (inactive)	89.3% (inactive)	95.3% (inactive)	11.3% (inactive)	84%	95.3%	-4.19% (inactive)	1.97% (inactive)
COc1ccc2c(c1)C(=NO)c1cc(OC)ccc1-2	120%	61.5% (inactive)	120% (inactive)	58.5% (inactive)	83.8% (inactive)	-6.16% (inactive)	90%	83.8%	-8.24% (inactive)	2% (inactive)
